Values joined by “and” are separate entries in the source; they are usually repeats but may differ in a detail not shown here. Equal entries are not always repeated.
Experiments:
B16 [1] = test: Compound was evaluated in vivo for antitumor activity against B16 melanoma after injecting the compound intravenously for percent T/C (value in parentheses indicates the day of evaluation); type: functional, Mus musculus
In short: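 30-60 mg tumor fragments implanted sc by trocar on day 0 into C57Bl/6-derived hosts (B16) or C3H/He-derived hosts (16/C). Drug given iv on days 6, 9 and 13 (B16) or 6, 9 and 12 (16/C), 10 mice per group. Tumors measured by caliper. T/C % taken from median tumor burden of treated vs control groups on day 15 (B16) or day 14 (16/C). Body weight change per mouse recorded at nadir.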

B16 [2] = test: Compound was evaluated in vivo for antitumor activity against B16 melanoma after injecting the compound intravenously for total dose; type: functional, Mus musculus
B16 [3] = test: Compound was evaluated in vivo for antitumor activity against […] B16 melanoma 1 after injecting the compound intravenously for optimal dose; type: functional, Mus musculus
B16 [4] = test: Compound was evaluated in vivo for antitumor activity against B16 melanoma 1 after injecting the compound intravenously for total dose.; type: functional, Mus musculus
B16 [5] = test: Compound was evaluated in vivo for antitumor activity against B16 melanoma 1 after injecting the compound intravenously for toxicity related death.; type: functional, Mus musculus
[6] = Compound was evaluated in vivo for antitumor activity against Glasgow osteogenic sarcoma after injecting the compound intravenously for median tumor burden; type: functional, Mus musculus
In short: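 Glasgow osteogenic sarcoma in C57Bl/6-derived hosts: 30-60 mg fragments implanted sc by trocar on day 0. Drug given iv on days 3, 6 and 9, 7 mice per group. Tumors measured by caliper. Median tumor burden recorded on day 10. Body weight change per mouse recorded at nadir. Toxicity-related deaths counted.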

L1210 [7] = test: Compound was evaluated in vivo for antitumor activity after intraperitoneal administration against L1210(935) for total dose at an optimal dose of 0.2 mg/kg/injection at 1-4 day schedule.; type: functional, Mus musculus
In short: (§1)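 L1210 leukemia, maintained in DBA/2 mice, was given ip as 10⁵ cells on day 0 to F1 hybrid or strain-of-origin mice over 18 g, in groups of 8. Dosing was ip from day 1, and mortality was checked daily. Median day of death counts dying mice only. %ILS = 100×(treated − control median day of death)/control median. Tumor-free survivors were counted on day 60. Weight change is g/mouse at nadir.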

L1210 [8] = test: Compound was evaluated in vivo for antitumor activity after intraperitoneal administration against L1210(935) for total dose at an optimal dose of 0.5 mg/kg/injection at 1 day schedule.; type: functional, Mus musculus; in short: as §1
L1210 [9] = test: Compound was evaluated in vivo for antitumor activity after intraperitoneal administration against L1210(935) for mortality range at an optimal dose of 0.2 mg/kg/injection at 1-4 day schedule.; type: functional, Mus musculus; in short: as §1
L1210 [10] = test: Compound was evaluated in vivo for antitumor activity after intraperitoneal administration against L1210(935)for change in body weight at an optimal dose of 0.25 mg/kg/injection at 1,4,7,11day schedule.; type: functional, Mus musculus; in short: as §1
L1210 [11] = test: Compound was evaluated in vivo for antitumor activity after intraperitoneal administration against L1210(935)for change in body weight at an optimal dose of 0.5 mg/kg/injection at 1 day schedule.; type: functional, Mus musculus; in short: as §1
L1210 [12] = test: Compound was evaluated in vivo for antitumor activity after intraperitoneal administration against L1210(935) for mortality range at an optimal dose of 0.125 mg/kg/injection at 1,4,7,11day schedule.; type: functional, Mus musculus; in short: as §1
L1210 [13] = test: Compound was evaluated in vivo for antitumor activity after intraperitoneal administration against L1210(935) for total dose at an optimal dose of 0.1 mg/kg/injection at 1-4 day schedule.; type: functional, Mus musculus; in short: as §1
L1210 [14] = test: Compound was evaluated in vivo for antitumor activity after intraperitoneal administration against L1210(935) for tumor free survivors at an optimal dose of 0.1 mg/kg/injection at 1-4 day schedule.; type: functional, Mus musculus; in short: as §1
L1210 [15] = test: Compound was evaluated in vivo for antitumor activity after intraperitoneal administration against L1210(935) for tumor free survivors at an optimal dose of 0.5 mg/kg/injection at 1 day schedule.; type: functional, Mus musculus; in short: as §1
L1210 [16] = test: Compound was evaluated in vivo for antitumor activity after intraperitoneal administration against L1210(935)for % increase in life span at an optimal dose of 0.5 mg/kg/injection at 1 day schedule.; type: functional; conditions: Mus musculus, L1210, ip, 24 h; in short: as §1
P388 [17] = test: Compound was evaluated in vivo for antitumor activity after intraperitoneal administration against P388/L-PAM(14) for % increase in life span at an optimal dose of 0.5 mg/kg/injection at one day schedule.; type: functional; conditions: Mus musculus, P388, ip, 24 h
P388 [18] = test: Compound was evaluated in vivo for antitumor activity after intraperitoneal administration against P388/L-PAM(14) for median day of death at an optimal dose of 0.2 mg/kg/injection at 1,2,3,4 day schedule.; type: functional, Mus musculus
P388 [19] = test: Compound was evaluated in vivo for antitumor activity after intraperitoneal administration against P388/L-PAM(14) for median day of death at an optimal dose of 0.5 mg/kg/injection at 1,4,7,11 day schedule.; type: functional, Mus musculus
P388 [20] = test: Compound was evaluated in vivo for antitumor activity after intraperitoneal administration against P388/L-PAM(14) for tumor free survivors at an optimal dose of 0.1 mg/kg/injection at 1,2,3,4 day schedule.; type: functional, Mus musculus
P388 [21] = test: Compound was evaluated in vivo for antitumor activity after intraperitoneal administration against P388/L-PAM(14) for total dose at an optimal dose of 0.125 mg/kg/injection at 1,4,7,11 day schedule.; type: functional, Mus musculus
P388 [22] = test: Compound was evaluated in vivo for antitumor activity after intraperitoneal administration against P388/L-PAM(14) for total dose at an optimal dose of 0.2 mg/kg/injection at 1,2,3,4 day schedule.; type: functional, Mus musculus
P388 [23] = test: Compound was evaluated in vivo for antitumor activity after intraperitoneal administration against P388 (1303) for mortality range at an optimal dose of 0.75 mg/kg/injection; type: functional, Mus musculus
P388 [24] = test: Compound was evaluated in vivo for antitumor activity after intraperitoneal administration against P388/L-PAM(14) for total dose at an optimal dose of 0.5 mg/kg/injection at 1,4,7,11 day schedule.; type: functional, Mus musculus
P388 [25] = test: Compound was evaluated in vivo for antitumor activity after intraperitoneal administration against P388/L-PAM(14) for total dose at an optimal dose of 0.5 mg/kg/injection at one day schedule.; type: functional, Mus musculus
P388 [26] = test: Compound was evaluated in vivo for antitumor activity after intraperitoneal administration against P388/L-PAM(14) for change in body weight at an optimal dose of 1 mg/kg/injection; type: functional, Mus musculus
P388 [27] = test: Compound was evaluated in vivo for antitumor activity after intraperitoneal administration against P388/L-PAM(14) for % increase in life span at an optimal dose of 0.25 mg/kg/injection at 1,4,7,11 day schedule.; type: functional; conditions: Mus musculus, P388, ip
P388 [28] = test: Compound was evaluated in vivo for antitumor activity after intraperitoneal administration against P388 (1313) for % increase in life span at an optimal dose of 0.2 mg/kg/injection; type: functional; conditions: Mus musculus, P388, ip
[29] = Compound was evaluated in vivo for antitumor activity against colon adenocarcinoma 38 after injecting the compound intravenously for optimal dose; type: functional, Mus musculus
[30] = Compound was evaluated in vivo for antitumor activity against colon adenocarcinoma 38 after injecting the compound intravenously for percent T/C (value in parentheses indicates the day of evaluation); type: functional, Mus musculus
P388 [31] = test: Compound was evaluated in vivo for antitumor activity after intraperitoneal administration against P388 (1313) for change in body weight at an optimal dose of 0.25 mg/kg/injection; type: functional, Mus musculus

Which T/C (B16 [1]) does the source give for `CN(C)CCCNc1ncnc2c1C(=O)C(N1CC1)=C(N1CC1)C2=O` here?
Its T/C is 41% and 78%.

What about the Total dose (B16 [2]) of the same compound?
Its Total dose is 1.2 mg/kg.

What about the Optimal dose (B16 [3]) of the same compound?
The Optimal dose was 0.2 mg/kg.

What about the Total dose (B16 [4]) of the same compound?
Its Total dose is 1.8 mg/kg.

And the Toxicity (B16 [5])?
Its Toxicity is 0.

And the Tumor burden [6]?
The Tumor burden was 40 mg.

And the Total dose (L1210 [7])?
Its Total dose is 0.8 mg/kg.

And the Total dose (L1210 [8])?
The Total dose was 0.5 mg/kg.

What about the Mortality (L1210 [9]) of the same compound?
Its Mortality is 14 days.

What about the “Change in body weight” value (L1210 [10]) of the same compound?
Its value is 1.6 g mouse-1.

And the “Change in body weight” value (L1210 [11])?
The value was 0.3 g mouse-1.

And the Mortality (L1210 [12])?
Its Mortality is 14 days.

And the Total dose (L1210 [13])?
The Total dose was 0.4 mg/kg.

What about the Survivors (L1210 [14]) of the same compound?
Its Survivors is 0.

What about the Survivors (L1210 [15]) of the same compound?
The Survivors was 0.

And the ILS at 0.5 mg/kg (L1210 [16])?
Its ILS at 0.5 mg/kg is 27%.

What about the ILS at 0.5 mg/kg (P388 [17]) of the same compound?
Its ILS at 0.5 mg/kg is 28%.

What about the “Median day of death” value (P388 [18]) of the same compound?
The value was 19.

What about the “Median day of death” value (P388 [19]) of the same compound?
Its value is 22.5.

What about the Survivors (P388 [20]) of the same compound?
The Survivors was 0.

And the Total dose (P388 [21])?
The Total dose was 0.5 mg/kg.

What about the Total dose (P388 [22]) of the same compound?
The Total dose was 0.8 mg/kg.

And the Mortality (P388 [23])?
Its Mortality is 65 days.

What about the Total dose (P388 [24]) of the same compound?
The Total dose was 2 mg/kg.

And the Total dose (P388 [25])?
Its Total dose is 0.5 mg/kg.

What about the “Change in body weight” value (P388 [26]) of the same compound?
The value was -1.2 g mouse-1.

What about the ILS at 0.25 mg/kg (P388 [27]) of the same compound?
The ILS at 0.25 mg/kg was 18%.

And the ILS at 0.2 mg/kg (P388 [28])?
Its ILS at 0.2 mg/kg is 62%.

What about the Optimal dose [29] of the same compound?
Its Optimal dose is 0.25 mg/kg.

And the T/C [30]?
The T/C was 102%.

And the “Change in body weight” value (P388 [31])?
Its value is 2.4 g mouse-1.
